Test results: ChEMBL document CHEMBL1152517, “Isocombretastatins A: 1,1-diarylethenes as potent inhibitors of tubulin polymerization and cytotoxic compounds” (Bioorg Med Chem, 2009)

Columns and labels:
[1] = Inhibition of calf brain tubulin polymerization after 20 mins by turbidimetric method; parameters: species or system Bos taurus
Procedure, shortened: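 Microtubule protein at 1.0 mg/mL in 0.1 M MES, 1 mM EGTA, 1 mM MgCl2, 1 mM β-ME, 1.5 mM GTP, pH 6.7, with 4% DMSO. Preincubated with ligand 30 min at 20 °C, then 10 min on ice. Assembly started by shift from 4 to 37 °C and followed by turbidity at 450 nm. IC50 read graphically as 50% inhibition at 20 min. At least two independent experiments using different protein preparations.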

[2] = species on record: Bos taurus; experiment: Inhibition of calf brain tubulin polymerization at 20 uM after 20 mins by turbidimetric method
[3] = system: A549; experiment: Cytotoxicity against human A549 cells after 72 hrs by XTT assay; format: functional, cell-based; settings: A549, 72 h
[4] = system: HT-29; experiment: Cytotoxicity against human HT-29 cells after 72 hrs by XTT assay; format: functional, cell-based; settings: HT-29, 72 h
[5] = system: HL-60; experiment: Cytotoxicity against human HL60 cells after 72 hrs by XTT assay; format: functional, cell-based; settings: HL-60, 72 h
Procedure, shortened: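 Cells seeded per well (HeLa 1.5 × 10^3, HT-29 3 × 10^3, A-549 5 × 10^3, HL-60 3 × 10^3). Adherent lines attached for 24 h at 37 °C, 5% CO2. Compound exposure at various concentrations for 72 h. XTT/PMS reagent added, 4 h further incubation, formazan absorbance read at 490 nm (reference 655 nm). IC50 is concentration giving 50% proliferation inhibition. Mean of three independent experiments run in triplicate.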

[6] = system: HeLa; experiment: Cytotoxicity against human HeLa cells after 72 hrs by XTT assay; format: functional, cell-based
[7] = species on record: Bos taurus; experiment: Inhibition of calf brain tubulin polymerization at 40 uM after 20 mins by turbidimetric method
[8] = species on record: Bos taurus; experiment: Inhibition of calf brain tubulin polymerization at 5 uM after 20 mins by turbidimetric method

| IC50 [1] | inhibition [2] | inhibition [7] | inhibition [8] | SMILES | IC50 [3] | IC50 [4] | IC50 [5] | IC50 [6] |
| --- | --- | --- | --- | --- | --- | --- | --- | --- |
| 2500 nM | 94% |  |  | COc1ccc(C(=O)c2cc(OC)c(OC)c(OC)c2)cc1O [PHENSTATIN] | 290 nM | 1800 nM | 31 nM |  |
| 5700 nM | 95% |  |  | CCn1ccc2cc(C(=O)c3cc(OC)c(OC)c(OC)c3)ccc21 |  | 34 nM |  |  |
| 15000 nM | 82% |  |  | C=C(c1cc(OC)c(OC)c(OC)c1)c1ccc2ccccc2c1 | 360 nM | 250 nM | 910 nM | 300 nM |
|  |  | 0% |  | COc1cc(C(O)c2ccc3ccccc3c2)cc(OC)c1OC (stereo not drawn) |  |  |  |  |
|  | 11% |  |  | C=C(c1ccc2ccccc2c1)c1ccc(OC)c(OC)c1OC |  | > 10000 nM |  | 200 nM |
|  |  |  |  | COc1cccc2c1C(=O)c1c(O)c3c(c(O)c1C2=O)C[C@@](O)(C(=O)CO)C[C@@H]3O[C@H]1C[C@H](N)[C@H](O)[C@H](C)O1 [DOXORUBICIN] | 290 nM | 240 nM | 27 nM | 190 nM |
|  | 41% |  |  | CCn1ccc2cc(C(O)c3cc(OC)c(OC)c(OC)c3)ccc21 (stereo not drawn) | > 10000 nM | > 10000 nM | < 1000 nM | < 1000 nM |
|  | 9% |  |  | COc1ccc(C(O)c2ccc3c(ccn3C)c2)c(OC)c1OC (stereo not drawn) | > 10000 nM |  |  | 2500 nM |
|  | 12% |  |  | COc1ccc(C(=O)c2cc(OC)c(OC)c(OC)c2)cc1[N+](=O)[O-] | > 10000 nM | 2900 nM | 1800 nM | 2500 nM |
| 5600 nM | 47% |  |  | CCn1ccc2cc(C(=O)c3ccc(OC)c(OC)c3OC)ccc21 | > 10000 nM | > 1000 nM | > 1000 nM | 450 nM |
|  | 0% |  |  | CCn1ccc2cc(C(O)c3ccc(OC)c(OC)c3OC)ccc21 (stereo not drawn) | > 10000 nM | > 10000 nM | > 10000 nM | < 1000 nM |
|  | 12% |  |  | C=C(c1ccc(OC)c([N+](=O)[O-])c1)c1ccc(OC)c(OC)c1OC | > 10000 nM | 2900 nM | 2600 nM | 32 nM |
|  | 4% |  |  | COc1ccc(C(=O)c2ccc3ccccc3c2)c(OC)c1OC | > 10000 nM | > 10000 nM | 3300 nM |  |
|  | 16% |  |  | C=C(c1ccc(OC)cc1)c1ccc(OC)c(OC)c1OC | > 10000 nM | 3200 nM | 480 nM | 300 nM |
|  | 7% |  |  | COc1ccc(C(=O)c2ccc(OC)c(OC)c2OC)cc1 | > 10000 nM | 3100 nM | 2000 nM | 1800 nM |
|  | 0% |  |  | COc1ccc(C(O)c2ccc3ccccc3c2)c(OC)c1OC (stereo not drawn) | > 10000 nM | > 10000 nM |  | > 10000 nM |
| 1500 nM |  |  | 81% | COc1ccc(C(=O)c2cc(OC)c(OC)c(OC)c2)cc1N | 57 nM | 32 nM | 30 nM | 30 nM |
| 6000 nM | 83% |  |  | C=C(c1cc(OC)c(OC)c(OC)c1)c1ccc2c(ccn2CC)c1 |  | 35 nM |  | 17 nM |
|  | 34% |  |  | C=C(c1ccc2c(ccn2CC)c1)c1ccc(OC)c(OC)c1OC | > 10000 nM | > 1000 nM |  | > 1000 nM |
| 1100 nM |  | 100% |  | COc1cc(C(=O)c2ccc3ccccc3c2)cc(OC)c1OC |  |  |  | 44 nM |
|  | 40% |  |  | COc1ccc(C(=O)c2ccc3c(ccn3C)c2)c(OC)c1OC | 500 nM | 30 nM |  | 30 nM |
| 18000 nM | 86% |  |  | COc1cc(C(O)c2ccc3c(ccn3C)c2)cc(OC)c1OC (stereo not drawn) |  |  |  |  |
|  | 32% |  |  | C=C(c1ccc(OC)c(N)c1)c1ccc(OC)c(OC)c1OC | 2700 nM | 330 nM | 230 nM | 60 nM |
| 12200 nM | 86% |  |  | C=C(c1ccc(OC)c(O)c1)c1ccc(OC)c(OC)c1OC | 220 nM | 310 nM | 240 nM | 35 nM |
|  | 20% |  |  | COc1ccc(C(=O)c2cc(OC)c(OC)c(OC)c2)cc1 | 3100 nM | 290 nM | 270 nM | 37 nM |
| 7900 nM |  | 98% |  | COc1cc(C(=O)c2ccc3c(ccn3C)c2)cc(OC)c1OC |  |  |  | 35 nM |

| SMILES | IC50 [1] | inhibition [2] | inhibition [7] | inhibition [8] | IC50 [3] | IC50 [4] | IC50 [5] | IC50 [6] |
| --- | --- | --- | --- | --- | --- | --- | --- | --- |
| COc1ccc(/C=C\c2cc(OC)c(OC)c(OC)c2)cc1O [COMBRETASTATIN A4] | 3000 nM |  |  |  |  |  | 2 nM |  |
